Results as given in ChEMBL document CHEMBL2440038, “Arylthioamides as H2S Donors: l-Cysteine-Activated Releasing Properties and Vascular Effects in Vitro and in Vivo” (ACS Med Chem Lett, 2013).
Activity calls are given as the source filed them. The calls are words filed in the database; no cut-off is given here.

Legend:
Aorta = experiment: Inhibition of noradrenaline-induced vasoconstriction in Wistar rat endothelium-denuded thoracic aortic ring at 1 mM after 20 mins; format: functional, tissue-based
Outline: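 Endothelium-denuded rat aortic rings preincubated with test agent, NaHS or vehicle, then given cumulative noradrenaline. Contraction expressed as % of a prior response to 60 mM KCl.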

[1] = Activation of KATP channel in HASMC assessed as membrane hyperpolarization at 1 mM using DiBac4(3) dye by spectrofluorimetric analysis relative to LCRK; settings: Homo sapiens
Outline: (§1)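 Cultured human aortic smooth muscle cells; membrane potential followed as change in relative fluorescence of a potential-sensitive dye. Test agent added at increasing concentrations up to 1 mM. Response expressed as % of maximal hyperpolarization produced by levcromakalim 10 μM (reference KATP opener). Mean with SEM.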

[2] = Induction of H2S release in Tyrode buffer in presence of Wistar rat endothelium-denuded thoracic aortic ring; format: functional; settings: TDE = time-dependent effect
Outline: (§2)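 Incubation in Tyrode buffer, the medium used for functional tests, with or without rat aortic ring tissue. No L-cysteine or glutathione added. H2S recorded continuously by amperometry; concentration reported 15 min after addition. Mean with SEM.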

[3] = Induction of H2S release in Tyrode buffer after 15 mins; format: physicochemical; settings: 0.25 h; outline: as §2
Rattus norvegicus = experiment: Reduction of systolic blood pressure in rat at 0.1 mg/kg, po (reference value: 102% +/- 1%); format: functional, Artery; design: scale not given: the % may be the effect or the level left
[4] = Induction of H2S release in PBS buffer 10x at pH 7.4 at 1 mM in presence of glutathione; format: physicochemical; settings: pH 7.4, 1000 µM
Outline: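 Release measured amperometrically in assay buffer (pH 7.4, 35–37 °C), test agent 1 mM, with reduced glutathione added as the thiol. Continuous H2S–time curves recorded. Mean with SEM.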

[5] = Activation of KATP channel in HASMC assessed as membrane hyperpolarization using DiBac4(3) dye by spectrofluorimetric analysis relative to LCRK; settings: Homo sapiens; outline: as §1

| Structure (SMILES) | inhibition (Aorta) | Activity [1] [%] | Activity [2] | Activity [3] [µM] | Activity (Rattus norvegicus) [%] | Activity [4] | Activity [5] |
| --- | --- | --- | --- | --- | --- | --- | --- |
| NC(=S)c1ccc(O)cc1 | Active | 79 | tde | 0.24 | 89 | Active | Dose-dependent effect |
| [Na+].[SH-] [SODIUM HYDROSULFIDE] | Active | 52 |  |  | 91 |  |  |
